Test results from publication PMC6244714 (European Journal of Drug Metabolism and Pharmacokinetics, 2018).
Values after ≈ are worked out from the molar mass of the structure shown. Read-outs that look alike come from different tables or passages of the source.

Assays:
[1] = assay type: in vivo, human
[2] = assay type: in vivo, human; details: healthy subjects
Outline: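 Open-label, one-sequence, two-period crossover in healthy males and females aged 18–55 years with BMI 18.5–29.9 kg/m2. Period 1: single oral 100 mg tablet of test compound after an ≥8 h fast. Period 2: proton-pump inhibitor 40 mg once daily on Days 1–9, with test compound given 2 h after it on Day 7. Safety was assessed in all subjects dosed with test compound, using TEAE nature, frequency and severity, blood pressure, pulse, hematology, biochemistry, urinalysis and 12-lead ECG.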

[3] = tested on: gastric pH; details: omeprazole 40 mg once daily, healthy subjects; cited from earlier work
[4] = tested on: CYP2C19; details: cited from earlier work
[5] = ref data on file, cited from earlier work
[6] = cited from earlier work
[7] = healthy volunteers; cited from earlier work

AUC ([1]; human, plasma, po, 40 mg) [ng·h/mL]	mean trough ([1]; omeprazole 40 mg daily oral, Day 7 of Period 2, plasma) [ng/mL]	SMILES	Total number of TEAEs reported [2]	gastric pH [3]	inhibitor of CYP2C19 [4]	Overall safety and tolerability ([2]; 100 mg roxadustat alone or in combination with multiple daily oral doses of 40 mg omeprazole)	solubility ([5]; 50 mM potassium phosphate buffer at pH 7.5) [µg/mL]	in vitro solubility ([5]; pH ~ 5) [µg/mL]	solubility ([5]; simulated gastric fluid buffer at pH 1.2) [µg/mL]	terminal elimination half-life (t½) ([6]; after a single dose) [h]	time to maximum plasma concentration ([6]; after oral administration)	impact on Cmax or AUCinf of S- or R-warfarin [7]	substrate for CYP2C19 ([4]; background statement, no reference given)
4230	0.494	COc1ccc2[nH]c([S+]([O-])Cc3ncc(C)c(OC)c3C)nc2c1 (stereo not shown) [Omeprazole]	eight	~ 5	inhibitor	–	–	–	–	–	–	–	–
–	–	Cc1nc(C(=O)NCC(=O)O)c(O)c2ccc(Oc3ccccc3)cc12 [Roxadustat]	–	–	–	safe and well tolerated	3700 (≈ 10.5 mM)	6	1 (≈ 0.00284 mM)	12 to 14	approximately 2 h	does not impact	not a substrate
